In ChEMBL document CHEMBL5120858, “Structure-activity relationship and antitumor activity of 1,4-pyrazine-containing inhibitors of histone acetyltransferases P300/CBP” (Eur J Med Chem, 2022):
One block for each molecule: values may come before it. Activity calls are given as the source filed them. The calls are words filed in the database; no cut-off is given here.

Key:
[1] = molecular target: T1, Histone acetyltransferase p300 (Homo sapiens, UniProt Q09472); test: Inhibition of human p300 HAT domain (1195 to 1673 residues) using histone H3 peptide and acetyl-coA as substrates preincubated for 10 mins followed by substrate addition and measured after 30 mins by beckman scintillation counting analysis
T1 sequence (Q09472 whole entry, the tested form may be a part): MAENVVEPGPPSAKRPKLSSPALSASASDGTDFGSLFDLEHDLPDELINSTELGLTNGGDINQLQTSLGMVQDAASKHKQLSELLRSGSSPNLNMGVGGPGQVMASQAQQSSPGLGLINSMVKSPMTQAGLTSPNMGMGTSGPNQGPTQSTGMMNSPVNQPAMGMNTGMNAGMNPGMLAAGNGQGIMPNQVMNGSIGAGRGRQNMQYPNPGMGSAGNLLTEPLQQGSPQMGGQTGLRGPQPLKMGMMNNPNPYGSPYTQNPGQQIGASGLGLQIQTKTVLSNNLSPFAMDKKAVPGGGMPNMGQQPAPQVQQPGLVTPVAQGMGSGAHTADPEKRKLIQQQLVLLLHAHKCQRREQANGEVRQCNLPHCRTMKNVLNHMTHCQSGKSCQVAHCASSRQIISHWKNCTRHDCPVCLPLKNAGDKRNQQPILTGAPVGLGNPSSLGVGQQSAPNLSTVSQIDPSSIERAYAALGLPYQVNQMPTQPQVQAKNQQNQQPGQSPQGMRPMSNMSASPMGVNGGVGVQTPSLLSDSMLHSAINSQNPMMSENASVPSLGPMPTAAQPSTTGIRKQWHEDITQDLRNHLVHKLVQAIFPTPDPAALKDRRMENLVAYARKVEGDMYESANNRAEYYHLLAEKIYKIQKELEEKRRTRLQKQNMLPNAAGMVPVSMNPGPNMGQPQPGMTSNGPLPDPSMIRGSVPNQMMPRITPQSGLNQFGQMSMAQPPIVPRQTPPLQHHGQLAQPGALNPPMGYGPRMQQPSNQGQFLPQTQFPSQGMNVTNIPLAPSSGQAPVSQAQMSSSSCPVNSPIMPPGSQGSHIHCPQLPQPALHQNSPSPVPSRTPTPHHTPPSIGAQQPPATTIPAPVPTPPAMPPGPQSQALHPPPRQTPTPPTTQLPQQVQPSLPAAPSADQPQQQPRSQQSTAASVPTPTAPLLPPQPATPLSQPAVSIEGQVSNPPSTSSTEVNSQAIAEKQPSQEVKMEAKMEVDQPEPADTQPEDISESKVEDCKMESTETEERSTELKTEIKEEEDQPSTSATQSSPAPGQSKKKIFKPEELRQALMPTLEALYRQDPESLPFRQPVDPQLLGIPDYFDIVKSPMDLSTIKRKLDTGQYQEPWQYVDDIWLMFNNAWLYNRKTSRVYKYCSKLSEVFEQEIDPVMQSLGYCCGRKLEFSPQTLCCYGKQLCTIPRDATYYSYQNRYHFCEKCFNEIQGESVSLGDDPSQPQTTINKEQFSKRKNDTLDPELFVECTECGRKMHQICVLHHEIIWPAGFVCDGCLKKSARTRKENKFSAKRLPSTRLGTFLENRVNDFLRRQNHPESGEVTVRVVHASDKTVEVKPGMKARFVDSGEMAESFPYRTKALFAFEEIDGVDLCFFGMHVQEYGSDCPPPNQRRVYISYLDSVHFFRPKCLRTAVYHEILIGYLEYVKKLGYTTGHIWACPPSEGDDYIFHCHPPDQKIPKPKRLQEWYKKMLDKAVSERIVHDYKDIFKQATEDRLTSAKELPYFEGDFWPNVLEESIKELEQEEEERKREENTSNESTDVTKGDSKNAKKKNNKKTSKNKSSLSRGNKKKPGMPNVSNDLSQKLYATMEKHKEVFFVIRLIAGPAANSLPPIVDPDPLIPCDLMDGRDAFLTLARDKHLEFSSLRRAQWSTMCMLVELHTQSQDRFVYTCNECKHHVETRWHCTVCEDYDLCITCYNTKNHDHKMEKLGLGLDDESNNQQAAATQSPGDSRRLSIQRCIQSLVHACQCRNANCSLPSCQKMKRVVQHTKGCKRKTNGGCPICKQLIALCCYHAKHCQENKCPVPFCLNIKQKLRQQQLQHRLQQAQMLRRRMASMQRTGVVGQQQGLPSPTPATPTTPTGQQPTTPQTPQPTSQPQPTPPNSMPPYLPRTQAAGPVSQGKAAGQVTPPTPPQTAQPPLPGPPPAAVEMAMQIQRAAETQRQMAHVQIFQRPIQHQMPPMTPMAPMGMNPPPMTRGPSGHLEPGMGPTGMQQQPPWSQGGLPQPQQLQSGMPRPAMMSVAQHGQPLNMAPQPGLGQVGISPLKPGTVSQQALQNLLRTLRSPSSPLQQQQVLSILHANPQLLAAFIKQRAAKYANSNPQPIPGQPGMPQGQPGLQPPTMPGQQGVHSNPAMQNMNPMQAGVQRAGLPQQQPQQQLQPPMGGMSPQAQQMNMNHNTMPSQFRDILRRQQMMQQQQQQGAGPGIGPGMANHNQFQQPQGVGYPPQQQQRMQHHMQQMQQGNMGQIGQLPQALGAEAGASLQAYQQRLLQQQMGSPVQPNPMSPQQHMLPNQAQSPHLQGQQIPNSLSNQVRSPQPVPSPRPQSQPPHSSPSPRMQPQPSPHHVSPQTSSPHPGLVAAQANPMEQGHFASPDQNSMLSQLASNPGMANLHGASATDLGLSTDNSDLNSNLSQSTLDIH
In short: (§1)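 Radiometric HAT assay. Enzyme at 10 nM was preincubated with graded compound for 10 min at 25 °C in 50 mM phosphate pH 7.0 with 0.01% Brij-35. Reaction started with H3 (1-21) peptide (20 μM) plus Ac-CoA (1 μM ³H-Ac-CoA + 19 μM unlabelled) and run 30 min at 25 °C. Stopped with formic acid, spotted on P81 paper, washed with NaHCO₃ and scintillation counted. IC₅₀ from sigmoidal fit, mean of ≥3 experiments.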

[2] = test system: LNCaP; test: Antiproliferative activity against human LNCaP cells assessed as reduction in cell growth incubated for 5 days by XTT assay; assay type: functional, cell-based; conditions: 120 h
In short: (§2)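 Solid tumour cells were seeded at 10⁵ per well in DMEM with 10% FBS and penicillin/streptomycin and allowed to attach overnight. They were then exposed to increasing compound concentrations for 5 days. Viability was read by XTT, and EC50 came from dose-response curves.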

[3] = test system: MV4-11; test: Antiproliferative activity against human MV4-11 cells assessed as reduction in cell growth incubated for 5 days by XTT assay; assay type: functional, cell-based; conditions: MV4-11, 120 h
In short: (§3)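 Blood cancer cells were plated at 10⁶ per well in RPMI-1640 with 20% FBS and penicillin/streptomycin and grown with increasing compound concentrations at 37 °C, 5% CO₂. Viability was measured by XTT, and EC50 was calculated from dose-response curves.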

[4] = test system: MDA-MB-231; test: Antiproliferative activity against human MDA-MB-231 cells assessed as reduction in cell growth incubated for 5 days by XTT assay; assay type: functional, cell-based; conditions: MDA-MB-231, 120 h
[5] = test system: PC-3; test: Antiproliferative activity against human PC-3 cells assessed as reduction in cell growth incubated for 5 days by XTT assay; assay type: functional, cell-based; conditions: PC-3, 120 h
[6] = test system: PANC-1; test: Antiproliferative activity against human PANC-1 cells assessed as reduction in cell growth incubated for 5 days by XTT assay; assay type: functional, cell-based; conditions: PANC-1, 120 h; in short: as §2
[7] = test system: MOLM-13; test: Antiproliferative activity against human MOLM-13 cells assessed as reduction in cell growth incubated for 5 days by XTT assay; assay type: functional, cell-based; conditions: MOLM-13, 120 h; in short: as §3
[8] = test system: MCF7; test: Antiproliferative activity against human MCF7 cells assessed as reduction in cell growth incubated for 5 days by XTT assay; assay type: functional, cell-based; conditions: MCF7, 120 h; in short: as §2
[9] = test system: RPMI-8226; test: Antiproliferative activity against human RPMI-8226 cells assessed as reduction in cell growth incubated for 5 days by XTT assay; assay type: functional, cell-based; conditions: RPMI-8226, 120 h; in short: as §3
[10] = Antiproliferative activity against human MDA-Panc-28 cells assessed as reduction in cell growth incubated for 5 days by XTT assay; assay type: functional, cell-based; conditions: MDA-Panc-28, 120 h; in short: as §2
[11] = molecular target: T1, Histone acetyltransferase p300; test: Inhibition of human p300 HAT domain (1195 to 1673 residues) at 10 uM using histone H3 peptide and acetyl-coA as substrates preincubated for 10 mins followed by substrate addition and measured after 30 mins by beckman scintillation counting analysis relative to control; conditions: time 40.0 min
In short: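 Single-concentration screen at 10 μM in the radiometric p300 HAT domain assay: enzyme 10 nM, pH 7.0 phosphate/Brij-35, 10 min preincubation, then H3(1-21) peptide 20 μM plus ³H/unlabelled Ac-CoA (20 μM total), 30 min at 25 °C. Filter-bound ³H-acetylated peptide was counted, and the value is given as % inhibition.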

[12] = molecular target: T1, Histone acetyltransferase p300; test: Inhibition of biotinylated histone H4 peptide binding to His-tagged human p300 HAT domain (1195 to 1673 residues) assessed as reduction in alpha signal incubated for 1 hr by amplified luminescent proximity homogeneous assay
In short: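 AlphaScreen binding assay in PBS with 0.5% BSA: His6-tagged p300 HAT (125 nM) on nickel chelate acceptor beads and biotinylated H4 peptide (30 nM) on streptavidin donor beads, with a dilution series of compound. After 1 h, signal was read with excitation at 680 nm and emission at 570 nm, and IC50 came from a sigmoidal dose-response fit.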

[13] = test system: Kasumi 1; test: Inhibition of histone H3 acetylation at lysine 18 residue in human Kasumi 1 cells incubated for 12 hrs by Western blot analysis; assay type: functional, cell-based; conditions: dose 5-10 µM, DDE = dose-dependent effect
In short: (§4)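 Kasumi-1 leukemia cells (10⁶ per well) were treated 12 h with a range of compound concentrations. Total histones were extracted, and 2 μg was resolved by SDS-PAGE and transferred to PVDF. Blots were probed for H3K9ac, H3K18ac, H3K27ac and total H3, with anti-rabbit IgG secondary.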

[14] = molecular target: Histone acetyltransferase KAT2B (Homo sapiens, UniProt Q92831); test: Inhibition of human PCAF using histone H3 peptide and acetyl-coA as substrates preincubated for 10 mins followed by substrate addition and measured after 30 mins by beckman scintillation counting analysis; in short: as §1
Sequence of Histone acetyltransferase KAT2B (Q92831 whole entry): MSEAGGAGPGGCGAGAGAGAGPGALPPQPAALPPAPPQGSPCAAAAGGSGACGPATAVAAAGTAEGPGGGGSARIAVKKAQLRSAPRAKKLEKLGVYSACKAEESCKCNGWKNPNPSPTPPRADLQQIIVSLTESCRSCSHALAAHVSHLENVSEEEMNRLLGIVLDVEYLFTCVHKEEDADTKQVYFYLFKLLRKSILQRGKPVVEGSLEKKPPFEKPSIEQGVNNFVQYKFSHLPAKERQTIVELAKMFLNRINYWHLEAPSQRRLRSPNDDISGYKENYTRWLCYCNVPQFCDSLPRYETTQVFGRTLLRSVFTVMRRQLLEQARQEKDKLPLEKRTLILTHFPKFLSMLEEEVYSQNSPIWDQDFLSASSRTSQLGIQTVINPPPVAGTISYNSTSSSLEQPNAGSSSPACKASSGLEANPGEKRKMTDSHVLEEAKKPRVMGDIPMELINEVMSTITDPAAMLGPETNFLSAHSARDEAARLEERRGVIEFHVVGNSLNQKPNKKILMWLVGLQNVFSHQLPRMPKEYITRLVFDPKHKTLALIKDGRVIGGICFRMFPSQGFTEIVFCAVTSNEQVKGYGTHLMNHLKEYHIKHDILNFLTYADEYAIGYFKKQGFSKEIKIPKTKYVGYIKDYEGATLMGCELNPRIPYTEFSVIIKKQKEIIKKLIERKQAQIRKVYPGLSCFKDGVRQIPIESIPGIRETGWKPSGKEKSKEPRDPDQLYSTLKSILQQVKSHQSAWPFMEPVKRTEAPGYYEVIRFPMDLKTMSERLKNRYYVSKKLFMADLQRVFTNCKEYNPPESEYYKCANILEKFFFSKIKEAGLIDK

[15] = test system: Kasumi 1; test: Inhibition of histone H3 acetylation at lysine 9 residue in human Kasumi 1 cells at 5 to 10 uM incubated for 12 hrs by Western blot analysis; assay type: functional, cell-based; conditions: dose 5-10 µM; in short: as §4
[16] = molecular target: CREB-binding protein (Homo sapiens, UniProt Q92793); test: Inhibition of human CBP-HAT domain using histone H3 peptide and acetyl-coA as substrates preincubated for 10 mins followed by substrate addition and measured after 30 mins by beckman scintillation counting analysis; in short: as §1
[17] = molecular target: Histone acetyltransferase KAT6A (Homo sapiens, UniProt Q92794); test: Inhibition of human Myst3 using histone H3 peptide and acetyl-coA as substrates preincubated for 10 mins followed by substrate addition and measured after 30 mins by beckman scintillation counting analysis; in short: as §1
[18] = test system: Kasumi 1; test: Inhibition of histone H3 acetylation at lysine 27 residue in human Kasumi 1 cells at 5 to 10 uM incubated for 12 hrs by Western blot analysis; assay type: functional, cell-based; conditions: dose 5-10 µM; in short: as §4

SMILES: Ic1ccc(-c2ncc(OCC3CCNCC3)nc2-c2ccc(I)cc2)cc1
- IC50 [1]: 7.8 µM

SMILES: NCCCOc1cnc(-c2ccc(Br)cc2)c(-c2ccc(Br)cc2)n1
- EC50 [2]: > 20 µM
- EC50 [3]: > 20 µM
- EC50 [4]: > 20 µM
- EC50 [5]: > 20 µM
- EC50 [6]: > 20 µM
- EC50 [7]: > 20 µM
- IC50 [1]: > 10 µM
- EC50 [8]: > 20 µM
- EC50 [9]: > 20 µM
- EC50 [10]: > 20 µM

SMILES: CC(=O)NCCOc1cnc(-c2ccc(Br)cc2)c(-c2ccc(Br)cc2)n1
- inhibition [11]: 0%
- IC50 [1]: > 10 µM

SMILES: CN(C)Cc1ccc(-c2ncc(OCC3CCNCC3)nc2-c2ccc(CN(C)C)cc2)cc1
- IC50 [1]: > 10 µM

SMILES: COc1ccc(-c2ncc(OCC3CCNCC3)nc2-c2ccc(OC)cc2)cc1
- inhibition [11]: 38%
- IC50 [1]: > 10 µM

SMILES: N#Cc1ccc(-c2nc(OCC3CCNCC3)cnc2-c2ccc(Br)cc2)cc1
- inhibition [11]: 21%
- IC50 [1]: > 10 µM

SMILES: NCCOc1cnc(-c2ccc(Br)cc2)c(-c2ccc(Br)cc2)n1
- inhibition [11]: 5.4%
- IC50 [1]: > 10 µM

- inhibition [11]: 72.5%
- IC50 [12]: 27 µM
- IC50 [1]: 5.7 µM
SMILES: Brc1ccc(-c2ncc(OCC3CCNCC3)nc2-c2ccc(Br)cc2)cc1

SMILES: CC(C)(C)c1ccc(-c2ncc(OCC3CCNCC3)nc2-c2ccc(C(C)(C)C)cc2)cc1
- IC50 [1]: 17.6 µM

SMILES: Brc1cccc(-c2ncc(OCC3CCNCC3)nc2-c2cccc(Br)c2)c1
- IC50 [1]: 9.9 µM

SMILES: Clc1ccc(-c2ncc(OCC3CCNCC3)nc2-c2ccc(Cl)cc2)cc1
- IC50 [1]: > 10 µM

- IC50 [1]: 2.3 µM
SMILES: Nc1ccc(-c2ccc(-c3ncc(OCC4CCNCC4)nc3-c3ccc(-c4ccc(N)cc4)cc3)cc2)cc1

SMILES: CNCCOc1cnc(-c2ccc(Br)cc2)c(-c2ccc(Br)cc2)n1
- inhibition [11]: 19.6%
- IC50 [1]: > 10 µM

SMILES: c1cc(-c2ccc(-c3ncc(OCC4CCNCC4)nc3-c3ccc(-c4ccoc4)cc3)cc2)co1
- inhibition [13]: Dde
- IC50 [14]: > 100 µM
- EC50 [3]: 8.7 µM
- IC50 [12]: 7.2 µM
- inhibition [15]: Active
- IC50 [16]: 2.2 µM
- IC50 [17]: > 100 µM
- EC50 [6]: 1.2 µM
- EC50 [7]: 3.6 µM
- IC50 [1]: 1.4 µM
- inhibition [18]: Active
- EC50 [8]: 5.3 µM
- EC50 [9]: 6.4 µM
- EC50 [10]: 4.3 µM

SMILES: FC(F)(F)c1ccc(-c2ncc(OCC3CCNCC3)nc2-c2ccc(C(F)(F)F)cc2)cc1
- inhibition [11]: 34%
- IC50 [1]: > 10 µM

SMILES: N#Cc1ccc(-c2ncc(OCC3CCNCC3)nc2-c2ccc(Br)cc2)cc1
- inhibition [11]: 0%
- IC50 [1]: > 10 µM
